Reference: ChEMBL document CHEMBL1122071, “Avermectin acyl derivatives with anthelmintic activity” (1982)

Assays:
Assay type in all cases: functional
[1] = test system: Teladorsagia circumcincta; assay: Anthelmintic efficacy against immature (EL4) Ostertagia circumcincta (O. c) in sheep at dose of 0.1 mg/kg administered orally; conditions: route oral
Procedure, shortened: (§1)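 Lambs were experimentally infected with mixed gastrointestinal nematodes: Haemonchus contortus, Ostertagia circumcincta, Trichostrongylus axei, T. colubriformis, Cooperia oncophora and Oesophagostomum columbianum. Dosing was oral, in mg/kg, with 3 sheep per dose group. An untreated infected group of 6 sheep served as reference, with worm burdens given as the geometric mean per lamb. Immature (EL4) and adult worms were scored separately.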

Haemonchus contortus [2] = assay: Anthelmintic efficacy against immature (EL4) Haemonchus contortus (H.c) in sheep at dose of 0.1 mg/kg administered orally; conditions: route oral; procedure, shortened: as §1
[3] = test system: Oesophagostomum columbianum; assay: Anthelmintic efficacy against Oseophagostomum columbianum (Oe. c) in sheep at dose of 0.05 mg/kg administered orally; conditions: route oral; procedure, shortened: as §1
Cooperia oncophora [4] = assay: Anthelmintic efficacy against immature (EL4) Cooperia oncopphora (C.o) in sheep at dose of 0.025 mg/kg administered orally; 0-19%; procedure, shortened: as §1
Trichostrongylus axei [5] = assay: Anthelmintic efficacy against Trichostrongylus axei (T.a) in sheep at dose of 0.1 mg/kg administered orally; conditions: route oral
Procedure, shortened: (§2)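 Lambs experimentally infected with mixed gastrointestinal nematodes (H. contortus, O. circumcincta, T. axei, T. colubriformis, C. oncophora, Oe. columbianum) were dosed orally, 1–3 sheep per dose. An untreated infected group of 6 was included, with worm burdens given as the geometric mean number of worms per lamb. Efficacy was scored against adult and, where listed, EL4 stages.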

Trichostrongylus axei [6] = assay: Anthelmintic efficacy against Trichostrongylus axei (T.a) in sheep at dose of 0.05 mg/kg administered orally; conditions: route oral; procedure, shortened: as §1
[7] = test system: Teladorsagia circumcincta; assay: Anthelmintic efficacy against immature (EL4) Ostertagia circumcincta (O. c) in sheep at dose of 0.025 mg/kg administered orally; 20-59%; procedure, shortened: as §1
Haemonchus contortus [8] = assay: Anthelmintic efficacy against adult Haemonchus contortus (H.c) in sheep at dose of 0.025 mg/kg administered orally; conditions: route oral; procedure, shortened: as §1
Cooperia oncophora [9] = assay: Anthelmintic efficacy against adult Cooperia oncopphora (C.o) in sheep at dose of 0.025 mg/kg administered orally; 20-59%; procedure, shortened: as §1
[10] = test system: Teladorsagia circumcincta; assay: Anthelmintic efficacy against […] (EL4) Ostertagia circumcincta (O. c) in sheep at dose of 0.025 mg/kg administered orally; 60-89%; procedure, shortened: as §1
Haemonchus contortus [11] = assay: Anthelmintic efficacy against adult Haemonchus contortus (H.c) in sheep at dose of 0.1 mg/kg administered orally; conditions: route oral; procedure, shortened: as §2
Haemonchus contortus [12] = assay: Anthelmintic efficacy against immature (EL4) Haemonchus contortus (H.c) in sheep at dose of 0.05 mg/kg administered orally; conditions: route oral; procedure, shortened: as §1
[13] = test system: Trichostrongylus colubriformis; assay: Minimal dose necessary to eliminate > 83% of Trichostrongylus colubriformis infection in gerbils
[14] = test system: Teladorsagia circumcincta; assay: Anthelmintic efficacy against adult Ostertagia circumcincta (O. c) in sheep at dose of 0.1 mg/kg administered orally; conditions: route oral; procedure, shortened: as §2
Cooperia oncophora [15] = assay: Anthelmintic efficacy against adult Cooperia oncopphora (C.o) in sheep at dose of 0.05 mg/kg administered orally; conditions: route oral; procedure, shortened: as §1
[16] = test system: Trichostrongylus colubriformis; assay: Anthelmintic efficacy against Trichostrongylus colubriformis (T.c) in sheep at dose of 0.025 mg/kg administered orally; 60-89%; procedure, shortened: as §1
Haemonchus contortus [17] = assay: Anthelmintic efficacy against adult Haemonchus contortus (H.c) in sheep at dose of 0.05 mg/kg administered orally; conditions: route oral; procedure, shortened: as §1
[18] = test system: Trichostrongylus colubriformis; assay: Anthelmintic efficacy against Trichostrongylus colubriformis (T.c) in sheep at dose of 0.1 mg/kg administered orally; conditions: route oral; procedure, shortened: as §1
Cooperia oncophora [19] = assay: Anthelmintic efficacy against adult Cooperia oncopphora (C.o) in sheep at dose of 0.1 mg/kg administered orally; conditions: route oral; procedure, shortened: as §1
Haemonchus contortus [20] = assay: Anthelmintic efficacy against immature (EL4) Haemonchus contortus (H.c) in sheep at dose of 0.025 mg/kg administered orally; conditions: route oral; procedure, shortened: as §1
[21] = test system: Teladorsagia circumcincta; assay: Anthelmintic efficacy against adult Ostertagia circumcincta (O. c) in sheep at dose of 0.05 mg/kg administered orally; conditions: route oral; procedure, shortened: as §1
[22] = test system: Oesophagostomum columbianum; assay: Anthelmintic efficacy against Oseophagostomum columbianum (Oe. c) in sheep at dose of 0.1 mg/kg administered orally; conditions: route oral; procedure, shortened: as §2
[23] = test system: Teladorsagia circumcincta; assay: Anthelmintic efficacy against immature (EL4) Ostertagia circumcincta (O. c) in sheep at dose of 0.05 mg/kg administered orally; conditions: route oral; procedure, shortened: as §1
Trichostrongylus axei [24] = assay: Anthelmintic efficacy against Trichostrongylus axei (T.a) in sheep at dose of 0.025 mg/kg administered orally; 60-89%; procedure, shortened: as §1
Cooperia oncophora [25] = assay: Anthelmintic efficacy against immature (EL4) Cooperia oncopphora (C.o) in sheep at dose of 0.05 mg/kg administered orally; conditions: route oral; procedure, shortened: as §1
Cooperia oncophora [26] = assay: Anthelmintic efficacy against immature (EL4) Cooperia oncopphora (C.o) in sheep at dose of 0.1 mg/kg administered orally; conditions: route oral; procedure, shortened: as §1
[27] = test system: Oesophagostomum columbianum; assay: Anthelmintic efficacy against Oseophagostomum columbianum (Oe. c) in sheep at dose of 0.025 mg/kg administered orally; conditions: route oral; procedure, shortened: as §1
[28] = test system: Trichostrongylus colubriformis; assay: Anthelmintic efficacy against Trichostrongylus colubriformis (T.c) in sheep at dose of 0.05 mg/kg administered orally; conditions: route oral; procedure, shortened: as §1
[29] = test system: Oesophagostomum columbianum; assay: Anthelmintic efficacy against Oseophagostomum columbianum (Oe. c) in sheep at dose of 0.25 mg/kg administered orally; conditions: route oral; procedure, shortened: as §2
Cooperia oncophora [30] = assay: Anthelmintic efficacy against adult Cooperia oncopphora (C.o) in sheep at dose of 0.25 mg/kg administered orally; 60-89%; procedure, shortened: as §2
Trichostrongylus axei [31] = assay: Anthelmintic efficacy against Trichostrongylus axei (T.a) in sheep at dose of 0.25 mg/kg administered orally; 20-59%; procedure, shortened: as §2
[32] = test system: Trichostrongylus colubriformis; assay: Anthelmintic efficacy against Trichostrongylus colubriformis (T.c) in sheep at dose of 0.25 mg/kg administered orally; 60-89%; procedure, shortened: as §2
[33] = test system: Teladorsagia circumcincta; assay: Anthelmintic efficacy against adult Ostertagia circumcincta (O. c) in sheep at dose of 0.25 mg/kg administered orally; 60-89%; procedure, shortened: as §2
Haemonchus contortus [34] = assay: Anthelmintic efficacy against adult Haemonchus contortus (H.c) in sheep at dose of 0.25 mg/kg administered orally; conditions: route oral; procedure, shortened: as §2

SMILES: CC[C@H](C)[C@H]1O[C@]2(C=C[C@@H]1C)C[C@@H]1C[C@@H](C/C=C(\C)[C@@H](O[C@H]3C[C@H](OC)[C@@H](O[C@H]4C[C@H](OC)[C@@H](O)[C@H](C)O4)[C@H](C)O3)[C@@H](C)/C=C/C=C3\CO[C@@H]4[C@H](O)C(C)=C[C@@H](C(=O)O1)[C@]34O)O2 [ABAMECTIN COMPONENT B1A]
- Efficacy [1]: >90%
- Efficacy (Haemonchus contortus [2]): >90%
- Efficacy [3]: >90%
- Efficacy (Cooperia oncophora [4]): 0%
- Efficacy (Trichostrongylus axei [5]): >90%
- Efficacy (Trichostrongylus axei [6]): >90%
- Efficacy [7]: 20%
- Efficacy (Haemonchus contortus [8]): >90%
- Efficacy (Cooperia oncophora [9]): 20%
- Efficacy [10]: 60%
- Efficacy (Haemonchus contortus [11]): >90%
- Efficacy (Haemonchus contortus [12]): >90%
- Dose [13]: 0.025 mg/kg
- Efficacy [14]: >90%
- Efficacy (Cooperia oncophora [15]): >90%
- Efficacy [16]: 60%
- Efficacy (Haemonchus contortus [17]): >90%
- Efficacy [18]: >90%
- Efficacy (Cooperia oncophora [19]): >90%
- Efficacy (Haemonchus contortus [20]): >90%
- Efficacy [21]: >90%
- Efficacy [22]: >90%
- Efficacy [23]: >90%
- Efficacy (Trichostrongylus axei [24]): 60%
- Efficacy (Cooperia oncophora [25]): >90%
- Efficacy (Cooperia oncophora [26]): >90%
- Efficacy [27]: >90%
- Efficacy [28]: >90%

SMILES: CC[C@H](C)[C@H]1O[C@]2(CC(OC(C)=O)[C@@H]1C)C[C@@H]1C[C@@H](C/C=C(\C)[C@@H](OC3CC(OC)C(OC4CC(OC)C(OC(C)=O)C(C)O4)C(C)O3)[C@@H](C)/C=C/C=C3\CO[C@@H]4[C@H](OC)C(C)=C[C@@H](C(=O)O1)[C@]34O)O2 (stereo not given in full)
- Efficacy [29]: >90%
- Efficacy (Cooperia oncophora [30]): 60%
- Dose [13]: 0.5 mg/kg
- Efficacy (Trichostrongylus axei [31]): 20%
- Efficacy [32]: 60%
- Efficacy [33]: 60%
- Efficacy (Haemonchus contortus [34]): >90%
